pIC50: −log10 of the molar value. The source made the active and inactive calls. The calls are words filed in the database; no cut-off is given here.
Legend:
[1] = tested on: A549; test: Cytotoxicity against human A549 cells after 72 hrs by MTT assay; assay type: functional, cell-based; conditions: A549, 72 h
Outline: (§1)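 A549, MDA-MB-435 and LOVO cells seeded at 6000–10,000 per well. Treated in triplicate with graded drug concentrations for 72 h at 37 °C. Viability read by MTT; IC50 taken from the dose–response curve.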

[2] = tested on: MDA-MB-435; test: Cytotoxicity against human MDA-MB-435 cells after 72 hrs by MTT assay; assay type: functional, cell-based; conditions: MDA-MB-435, 72 h; outline: as §1
[3] = tested on: LoVo; test: Cytotoxicity against human LoVo cells after 72 hrs by MTT assay; assay type: functional, cell-based; outline: as §1
[4] = species on record: Bos taurus; test: Inhibition of calf thymus topoisomerase 1-mediated relaxation of Escherichia coli pBR322 plasmid DNA after 15 mins by cleavable complex assay
Outline: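 Calf thymus Topo I (0.5 U) incubated with 0.25 μg supercoiled pBR322 DNA in Topo I buffer with 0.1% BSA stock, with or without drug at 1, 10 and 50 μM, 37 °C for 15 min. Stopped with SDS (0.5% final). Products resolved on 0.8% agarose gel in TAE (120 V, 40 min), ethidium bromide stained, imaged under UV.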

[5] = tested on: A549; test: Antitumor activity against human A549 cells xenografted in BALB/c mouse assessed as inhibition of tumor growth at 50 mg/kg, ip relative to control; assay type: functional; conditions: route intraperitoneal, read-out: TGI
Outline: (§2)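 Male BALB/c nude mice (18-20g) implanted subcutaneously in right axilla with A549 cells. Treatment started at day 17 when tumors reached about 100–300 mm³. Single ip injection on day 17, six mice per group, eight controls. Caliper length and width every 4 days, TV = 1/2 × a × b². Sacrificed day 35, tumors removed; growth inhibition relative to placebo controls.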

[6] = tested on: A549; test: Antitumor activity against human A549 cells xenografted in ip dosed BALB/c mouse assessed as tumor regression; assay type: functional, organism-based; outline: as §2
[7] = Chemical stability assessed as compound remaining at pH 3.0 after 24 hrs by modified HPLC method; assay type: physicochemical; conditions: buffer, read-out: Stability
Outline: (§3)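 Drug in DMSO (2 mM, 430 μL) added to 70 μL of aqueous solution preincubated 5 min at 37 °C. Samples held at 37 °C, pH 3.0 or pH 7.4. Percent of initial phosphate-form concentration followed by modified HPLC.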

[8] = Chemical stability assessed as compound remaining at pH 7.4 after 24 hrs by modified HPLC method; assay type: physicochemical; conditions: buffer, read-out: Stability; outline: as §3
[9] = tested on: A549; test: Antitumor activity against human A549 cells xenografted in BALB/c mouse assessed as inhibition of tumor growth at 25 mg/kg, ip relative to control; assay type: functional; conditions: route intraperitoneal, read-out: TGI; outline: as §2
[10] = tested on: A549; test: Antitumor activity against human A549 cells xenografted in BALB/c mouse assessed as inhibition of tumor growth at 6.25 to 25 mg/kg, ip relative to control; assay type: functional; conditions: dose mg/kg 6.25-25; route intraperitoneal; outline: as §2
[11] = species on record: Bos taurus; test: Inhibition of calf thymus topoisomerase 1-mediated relaxation of Escherichia coli pBR322 plasmid DNA at 100 uM after 15 mins by cleavable complex assay
Outline: (§4)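 Calf thymus Topo I (0.5 U) with 0.25 μg supercoiled pBR322 in Topo I buffer containing BSA, with or without drug, 37 °C for 15 min. Stopped with 0.5% SDS final. Run on 0.8% agarose gel in TAE, 120 V for 40 min, stained with ethidium bromide, viewed under UV.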

[12] = species on record: Bos taurus; test: Inhibition of calf thymus topoisomerase 1-mediated relaxation of Escherichia coli pBR322 plasmid DNA at 1 uM after 15 mins by cleavable complex assay; outline: as §4

| Structure (SMILES) | pIC50 [1] | pIC50 [2] | pIC50 [3] | further results |
| --- | --- | --- | --- | --- |
| CC[C@@]1(O)CC(=O)OCc2c1cc1n(c2=O)Cc2c-1nc1ccc(OP(=O)(OCC(F)(F)F)OCC(F)(F)F)cc1c2C | 4.81 | 6.66 | 5.27 |  |
| CC[C@@]1(O)CC(=O)OCc2c1cc1n(c2=O)Cc2c-1nc1ccc(O)cc1c2C | 7.52 | > 9.00 | 8.00 | inhibition [4]: Dose-dependent effect |
| CCCCCOP(=O)(OCCCCC)Oc1ccc2nc3c(c(C)c2c1)Cn1c-3cc2c(c1=O)COC(=O)C[C@]2(O)CC | 5.64 | 6.14 | 5.92 | inhibition in vivo at 50 mg/kg [5]: 42%; Activity [6]: Dose-dependent effect; remaining at 24 h [7]: 100%; remaining at 24 h [8]: 91% |
| CCCCOP(=O)(OCCCC)Oc1ccc2nc3c(c(C)c2c1)Cn1c-3cc2c(c1=O)COC(=O)C[C@]2(O)CC | 5.55 | 6.29 | 6.04 | inhibition in vivo at 25 mg/kg [9]: 59%; TGI [10]: 25%; Activity [6]: Dose-dependent effect; inhibition [11]: Active; remaining at 24 h [7]: 100%; remaining at 24 h [8]: 95% |
| CC[C@@]1(O)CC(=O)OCc2c1cc1n(c2=O)Cc2c-1nc1ccc(OP(=O)(OC(C)C)OC(C)C)cc1c2C | 4.94 | 5.47 | 5.25 |  |
| CCOP(=O)(O)Oc1ccc2nc3c(c(C)c2c1)Cn1c-3cc2c(c1=O)COC(=O)C[C@]2(O)CC | 4.94 | 5.28 | 5.14 |  |
| CC[C@@]1(O)C(=O)OCc2c1cc1n(c2=O)Cc2cc3ccccc3nc2-1 |  |  |  | inhibition [12]: inactive |
| CCCCCCCCCCCCCCCCOP(=O)(OCCCCCCCCCCCCCCCC)Oc1ccc2nc3c(c(C)c2c1)Cn1c-3cc2c(c1=O)COC(=O)C[C@]2(O)CC | < 4.00 | < 4.00 | < 4.00 |  |
| CCc1c2c(nc3ccc(OC(=O)N4CCC(N5CCCCC5)CC4)cc13)-c1cc3c(c(=O)n1C2)COC(=O)[C@]3(O)CC [IRINOTECAN] | 5.34 | 5.94 | 5.30 | inhibition in vivo at 50 mg/kg [5]: 51% |
| CC[C@@]1(O)C(=O)OCc2c1cc1n(c2=O)Cc2cc3c(CN(C)C)c(O)ccc3nc2-1 [TOPOTECAN] | 7.40 | > 9.00 | 7.70 |  |
| CC[C@@]1(O)CC(=O)OCc2c1cc1n(c2=O)Cc2c-1nc1ccc(OP(=O)(O)OCc3ccccc3)cc1c2C | 4.53 | 4.97 | 5.03 |  |
| CCOP(=O)(OCC)Oc1ccc2nc3c(c(C)c2c1)Cn1c-3cc2c(c1=O)COC(=O)C[C@]2(O)CC | 5.09 | 6.10 | 5.90 |  |

From ChEMBL document CHEMBL1158530, “Phosphate ester derivatives of homocamptothecin: synthesis, solution stabilities and antitumor activities” (Bioorg Med Chem, 2010)
